Values after ≈ are worked out from the molar mass of the structure shown.
How the values were obtained:
Assay type in all cases: functional
[1] = Antibacterial activity against Staphylococcus albus
Procedure, shortened: (§1)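 Broth-based antibacterial test run in LB broth, with puramycin as the reference agent.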

Bacillus subtilis = test: Antibacterial activity against Bacillus subtilis; procedure, shortened: as §1
Saccharomyces cerevisiae = test: Antifungal activity against Saccharomyces cerevisiae
Procedure, shortened: (§2)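 Yeasts were tested in YPD broth, with amphotericin B as the reference antifungal.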

Escherichia coli = test: Antibacterial activity against Escherichia coli ESS K12; procedure, shortened: as §1
Candida albicans = test: Antifungal activity against Candida albicans ATCC 90028; procedure, shortened: as §2

Structure (SMILES) | MIC [1] [mg/L] | MIC (Bacillus subtilis) [mg/L] | MIC (Saccharomyces cerevisiae) [mg/L] | MIC (Escherichia coli) [mg/L] | MIC (Candida albicans) [mg/L]
[C-]#[N+][C@@H]1[C@@H]2c3c(C(C)(C)C=C)[nH]c4cccc(c34)C(C)(C)[C@H]2CC[C@]1(C)C=C | 0.625 (≈ 1.68 µM) | 1.25 (≈ 3.36 µM) | 5 (≈ 13.4 µM) | 10 (≈ 26.8 µM) | 6.25 (≈ 16.8 µM)
C=C[C@@]1(C)CC[C@@H]2C(C)(C)c3cccc4[nH]c5c(c34)[C@@]2(O)[C@]1(C#N)[C@H]1O[C@H]1C5(C)C [AMBIGUINE I ISONITRILE] | 0.078 (≈ 0.194 µM) | 0.312 (≈ 0.775 µM) | 0.312 (≈ 0.775 µM) | 2.5 (≈ 6.21 µM) | 0.39 (≈ 0.969 µM)
COc1ccc(C[C@H](N)C(=O)N[C@H]2[C@@H](O)[C@H](n3cnc4c(N(C)C)ncnc43)O[C@@H]2CO)cc1 [PUROMYCIN] |  |  | 0.312 (≈ 0.662 µM) |  | 

Other lines, results leading:

MIC [1] [mg/L] | MIC (Bacillus subtilis) [mg/L] | MIC (Saccharomyces cerevisiae) [mg/L] | MIC (Escherichia coli) [mg/L] | MIC (Candida albicans) [mg/L] | Structure (SMILES)
 |  |  |  | 1.56 (≈ 1.69 µM) | C[C@@H]1[C@H](O)[C@@H](C)/C=C/C=C/C=C/C=C/C=C/C=C/C=C/[C@H](O[C@@H]2O[C@H](C)[C@@H](O)[C@H](N)[C@@H]2O)C[C@@H]2O[C@](O)(C[C@@H](O)C[C@@H](O)[C@H](O)CC[C@@H](O)C[C@@H](O)CC(=O)O[C@H]1C)C[C@H](O)[C@H]2C(=O)O [AMPHOTERICIN B]
0.156 (≈ 0.268 µM) | 2.5 (≈ 4.3 µM) |  | 0.312 (≈ 0.536 µM) |  | CN[C@@H]1[C@H](O[C@H]2[C@H](O[C@H]3[C@H](O)[C@@H](O)[C@H](N=C(N)N)[C@@H](O)[C@@H]3N=C(N)N)O[C@@H](C)[C@]2(O)C=O)O[C@@H](CO)[C@H](O)[C@H]1O [STREPTOMYCIN]
